Blank lines part the entries; values can stand above or below the molecule they belong to. Calls of active or inactive are those of the source. No cut-off for these calls is given here.
What was measured:
Steroidogenic factor 1 [1] = target: T1, Steroidogenic factor 1 (Homo sapiens, UniProt Q13285); experiment: Inverse agonist activity at SF-1; format: functional
NCI-H295RR = experiment: Inhibition of doxycycline induced proliferation in human NCI-H295RR cells; format: functional, cell-based
Steroidogenic factor 1 [2] = target: T1, Steroidogenic factor 1; experiment: Agonist activity at human SF-1 assessed as DAX1 1-23 peptide recruitment by TR-FRET assay; format: functional
Summary of the method: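 Biotinylated, bacterially expressed human SF-1 LBD was bound to APC-streptavidin. Biotinylated DAX-1 peptide (aa 1–23) was bound to europium-streptavidin. Receptor and peptide were incubated with test compound, typically at 11 concentrations from 1 nm to 10 µM. Recruitment was read by TR-FRET as the 671/618 nm fluorescence ratio, and pEC50 was calculated from the dose–response curve.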

Steroidogenic factor 1 [3] = target: T1, Steroidogenic factor 1; experiment: Agonist activity at human SF-1 assessed as DAX1 1-23 peptide recruitment by TR-FRET assay relative to control
[4] = target: Steroidogenic factor 1 (Mus musculus) (UniProt P33242); experiment: Agonist activity at mouse SF-1 expressed in HEK293 cells assessed as increase in SHP mRNA levels at 10 uM after 24 hrs by RT-qPCR method; format: functional, cell-based
Summary of the method: (§1)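 HEK293 cells stably carrying Tet-inducible, 3XFlag-tagged mouse SF-1 were induced with 100 ng/mL Tet, and compound in DMSO was added 16 h later. Cells were treated at 10 µM for 24 h. Transcript levels were measured by RT-qPCR and expressed relative to DMSO vehicle.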

[5] = target: Steroidogenic factor 1 (Mus musculus) (UniProt P33242); experiment: Displacement of dipalmitoyl phosphatidylinositol 4,5-bisphosphate from mouse SF-1 ligand binding domain at 100 uM after 16 hrs with Coomassie blue staining by PAGE method
[6] = target: Nuclear receptor subfamily 5 group A member 2 (Homo sapiens) (UniProt O00482); experiment: Agonist activity at human LRH-1 ligand binding domain at 100 uM with Coomassie blue staining by PAGE method
[7] = target: Steroidogenic factor 1 (Mus musculus) (UniProt P33242); experiment: Agonist activity at mouse SF-1 expressed in HEK293 cells assessed as increase in GOS2 mRNA levels at 10 uM after 24 hrs by RT-qPCR method; format: functional, cell-based; summary of the method: as §1
[8] = target: Steroidogenic factor 1 (Mus musculus) (UniProt P33242); experiment: Displacement of dipalmitoyl phosphatidylinositol 4,5-bisphosphate from mouse SF-1 ligand binding domain at 1 uM after 16 hrs with Coomassie blue staining by PAGE method
[9] = target: Steroidogenic factor 1 (Mus musculus) (UniProt P33242); experiment: Agonist activity at mouse SF-1 expressed in HEK293 cells assessed as increase in MeOx1 mRNA levels at 10 uM after 24 hrs by RT-qPCR method; format: functional, cell-based; summary of the method: as §1
[10] = target: Steroidogenic factor 1 (Mus musculus) (UniProt P33242); experiment: Agonist activity at mouse SF-1 expressed in HEK293 cells assessed as increase in StAR mRNA levels at 10 uM after 24 hrs by RT-qPCR method; format: functional, cell-based; summary of the method: as §1
[11] = Solubility of the compound; format: physicochemical
Steroidogenic factor 1 [12] = target: T1, Steroidogenic factor 1; experiment: Agonist activity at human SF-1 assessed as DAX1 1-23 peptide recruitment by TR-FRET assay relative to control
[13] = target: Steroidogenic factor 1 (Mus musculus) (UniProt P33242); experiment: Agonist activity at mouse SF-1 expressed in HEK293 cells assessed as increase in SHP mRNA levels after 24 hrs by RT-qPCR method; format: functional, cell-based
Summary of the method: (§2)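 Stable HEK293 lines expressing Tet-inducible mouse SF-1 or empty vector were induced with 100 ng/mL Tet, with compound in DMSO added 16 h afterward. Cells were exposed to a dose series for 24 h. SHP mRNA was quantified by RT-qPCR relative to DMSO, with significance by p-value.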

[14] = target: Steroidogenic factor 1 (Mus musculus) (UniProt P33242); experiment: Agonist activity at mouse SF-1 expressed in HEK293 cells assessed as increase in SHP mRNA levels at 5 uM after 24 hrs by RT-qPCR method; format: functional, cell-based; summary of the method: as §2
[15] = target: Nuclear receptor subfamily 5 group A member 2 (Homo sapiens) (UniProt O00482)

Steroidogenic factor 1 (Mus musculus), sequence (P33242 whole entry, the tested form may be a part): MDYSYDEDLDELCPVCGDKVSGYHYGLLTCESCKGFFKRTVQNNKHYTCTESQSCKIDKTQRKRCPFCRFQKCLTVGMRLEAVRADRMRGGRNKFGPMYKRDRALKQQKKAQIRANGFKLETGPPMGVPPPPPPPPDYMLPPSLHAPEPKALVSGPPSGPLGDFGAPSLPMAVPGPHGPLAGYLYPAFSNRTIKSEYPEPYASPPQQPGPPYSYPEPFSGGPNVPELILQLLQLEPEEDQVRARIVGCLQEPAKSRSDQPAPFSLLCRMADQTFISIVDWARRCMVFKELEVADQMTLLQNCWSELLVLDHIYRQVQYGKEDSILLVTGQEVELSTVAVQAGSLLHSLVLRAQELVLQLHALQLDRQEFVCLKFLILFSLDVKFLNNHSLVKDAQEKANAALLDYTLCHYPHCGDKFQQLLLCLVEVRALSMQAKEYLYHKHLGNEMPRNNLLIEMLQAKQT
Nuclear receptor subfamily 5 group A member 2 (Homo sapiens), sequence (O00482 whole entry, the tested form may be a part): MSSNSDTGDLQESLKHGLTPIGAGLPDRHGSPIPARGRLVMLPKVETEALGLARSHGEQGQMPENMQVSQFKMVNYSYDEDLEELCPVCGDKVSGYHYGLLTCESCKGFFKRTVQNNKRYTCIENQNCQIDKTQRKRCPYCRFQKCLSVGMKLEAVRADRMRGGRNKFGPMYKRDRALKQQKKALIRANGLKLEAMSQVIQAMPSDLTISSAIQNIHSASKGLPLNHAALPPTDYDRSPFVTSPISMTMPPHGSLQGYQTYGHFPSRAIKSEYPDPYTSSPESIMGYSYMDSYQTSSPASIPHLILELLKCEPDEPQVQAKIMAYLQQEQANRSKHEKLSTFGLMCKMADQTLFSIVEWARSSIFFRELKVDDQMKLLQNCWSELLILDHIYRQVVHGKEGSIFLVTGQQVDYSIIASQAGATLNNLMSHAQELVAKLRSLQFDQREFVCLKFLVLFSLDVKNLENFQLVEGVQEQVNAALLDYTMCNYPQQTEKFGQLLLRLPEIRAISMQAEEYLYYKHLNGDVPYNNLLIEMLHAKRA
T1 sequence (Q13285 whole entry): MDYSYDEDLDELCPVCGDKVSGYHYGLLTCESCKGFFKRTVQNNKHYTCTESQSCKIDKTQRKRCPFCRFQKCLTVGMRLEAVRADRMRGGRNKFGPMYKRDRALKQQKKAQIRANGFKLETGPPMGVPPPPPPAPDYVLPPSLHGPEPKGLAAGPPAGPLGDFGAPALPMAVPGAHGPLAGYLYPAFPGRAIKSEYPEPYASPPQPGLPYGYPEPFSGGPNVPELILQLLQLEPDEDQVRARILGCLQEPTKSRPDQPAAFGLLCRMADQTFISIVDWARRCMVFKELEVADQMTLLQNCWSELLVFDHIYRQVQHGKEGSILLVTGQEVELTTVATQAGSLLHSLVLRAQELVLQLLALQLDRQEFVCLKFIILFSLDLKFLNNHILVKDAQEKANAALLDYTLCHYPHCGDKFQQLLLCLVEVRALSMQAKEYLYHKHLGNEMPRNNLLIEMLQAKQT

IC50 (Steroidogenic factor 1 [1]): 7300 nM
Structure (SMILES): CCCCCCCOc1ccc(O)cc1

Structure (SMILES): CCOC(=O)C(C)Oc1cccc2c(=O)n(CC(=O)Nc3ccc(OC)cc3)ccc12 (stereo not given)
Activity (NCI-H295RR): Active

Ratio (Steroidogenic factor 1 [2]): 0.56 | EC50 (Steroidogenic factor 1 [3]): 200 nM
Structure (SMILES): CCCCCCC1=C(c2ccccc2)[C@]2(OCC(C)CC)CCC[C@@H]2C1 (mixture of isomers)

Ratio (Steroidogenic factor 1 [2]): 0.67 | EC50 (Steroidogenic factor 1 [3]): 200 nM
Structure (SMILES): CCCCCCC1=C(c2ccccc2)[C@]2(OCCC)CCC[C@@H]2C1 (racemic)

Activity [4]: inactive | Ratio (Steroidogenic factor 1 [2]): 0.76 | Activity [5]: inactive | EC50 (Steroidogenic factor 1 [3]): 200 nM
Structure (SMILES): C=C(CCCC)[C@@]12CCC[C@@H]1CC(CCCCCC)=C2c1ccccc1 (racemic)

Ratio (Steroidogenic factor 1 [2]): 0.59 | EC50 (Steroidogenic factor 1 [3]): 200 nM
Structure (SMILES): C=C(c1ccccc1)[C@@]12CCC[C@@H]1CC(CCCCCC)=C2C1CCCCC1 (racemic)

Structure (SMILES): C=C(c1ccccc1)[C@@]12CCC[C@@H]1CC([Si](C)(C)c1ccccc1)=C2c1ccccc1 (racemic)
Ratio (Steroidogenic factor 1 [2]): 0.33 | EC50 (Steroidogenic factor 1 [3]): 63.1 nM

Activity [4]: Active | Activity [6]: Active | Activity [7]: Active | Activity [8]: Active | Activity [9]: Active | Activity [10]: Active | solubility [11]: soluble
Structure (SMILES): C=C(c1ccccc1)[C@@]12CN(C)C[C@@H]1CC(CCCCCC)=C2c1ccccc1 (racemic)

pEC50 (Steroidogenic factor 1 [12]): inactive | solubility [11]: soluble
Structure (SMILES): C=C(c1ccccc1)[C@@]12CN(Cc3ccccc3)C[C@@H]1CC(CCCCCC)=C2c1ccccc1 (racemic)

Activity [13]: Dose-dependent effect | Activity [4]: Active | Activity [14]: Active | Activity [7]: Active | Activity [8]: Active | Activity [9]: Active | Activity [10]: Active | solubility [11]: soluble
Structure (SMILES): C=C(c1ccccc1)[C@@]12CC[C@@H](O)[C@@H]1CC(CCCCCC)=C2c1ccccc1 (racemic)

Ratio (Steroidogenic factor 1 [2]): 0.34 | EC50 (Steroidogenic factor 1 [3]): 200 nM
Structure (SMILES): C=C(c1ccccc1)[C@@]12C[C@H](OC(C)=O)C[C@@H]1CC(CCCCCC)=C2c1ccccc1 (racemic)

pEC50 [15]: inactive | pEC50 (Steroidogenic factor 1 [12]): inactive
Structure (SMILES): C=C(CCCCCC)[C@@]12CCC[C@@H]1CC(CCCCCC)=C2c1ccccc1 (racemic)

pEC50 [15]: inactive | pEC50 (Steroidogenic factor 1 [12]): inactive
Structure (SMILES): C=C(CCCCCCCC)[C@@]12CCC[C@@H]1CC(CCCCCC)=C2c1ccccc1 (racemic)

pEC50 [15]: inactive | pEC50 (Steroidogenic factor 1 [12]): inactive
Structure (SMILES): C=C(c1ccc(-c2ccccc2)cc1)[C@@]12CCC[C@@H]1CC(CCCCCC)=C2c1ccccc1 (racemic)

pEC50 [15]: inactive | pEC50 (Steroidogenic factor 1 [12]): inactive
Structure (SMILES): C=C(c1ccc(C(C)(C)C)cc1)[C@@]12CCC[C@@H]1CC(CCCCCC)=C2c1ccccc1 (racemic)

pEC50 [15]: inactive | pEC50 (Steroidogenic factor 1 [12]): inactive
Structure (SMILES): C=C(c1ccc(CC)cc1)[C@@]12CCC[C@@H]1CC(CCCCCC)=C2c1ccccc1 (racemic)

pEC50 (Steroidogenic factor 1 [12]): inactive
Structure (SMILES): C=C(c1ccc(CCCC)cc1)[C@@]12CCC[C@@H]1CC(CCCCCC)=C2c1ccccc1 (racemic)

pEC50 [15]: inactive | pEC50 (Steroidogenic factor 1 [12]): inactive
Structure (SMILES): C=C(c1ccc(OC)cc1)[C@@]12CCC[C@@H]1CC(CCCCCC)=C2c1ccccc1 (racemic)

pEC50 [15]: inactive
Structure (SMILES): C=C(c1ccccc1)[C@@]12CCC[C@@H]1CC(CCCCCC)=C2CCC (racemic)

pEC50 [15]: inactive
Structure (SMILES): C=C(c1ccccc1)[C@@]12CCC[C@@H]1CC(CCCCCC)=C2CCCC (racemic)

pEC50 [15]: inactive | pEC50 (Steroidogenic factor 1 [12]): inactive
Structure (SMILES): C=C(c1ccccc1)[C@@]12CCC[C@@H]1CC(CCCCCC)=C2CCCCCC (racemic)

Activity [4]: inactive | Activity [5]: inactive | pEC50 (Steroidogenic factor 1 [12]): inactive
Structure (SMILES): C=C(c1ccccc1)[C@@]12CCC[C@@H]1CC(CCCCCC)=C2CCCO (racemic)

pEC50 [15]: inactive | pEC50 (Steroidogenic factor 1 [12]): inactive
Structure (SMILES): C=C(c1ccccc1)[C@@]12CCC[C@@H]1CC(CCCCCC)=C2c1ccc(CC)cc1 (racemic)

pEC50 [15]: inactive | pEC50 (Steroidogenic factor 1 [12]): inactive
Structure (SMILES): C=C(c1ccccc1)[C@@]12CCC[C@@H]1CC=C2c1ccccc1 (racemic)

pEC50 [15]: inactive | pEC50 (Steroidogenic factor 1 [12]): inactive
Structure (SMILES): C=C(c1ccccc1)[C@@]12C[C@@H](OC(C)=O)C[C@@H]1CC(CCCCCC)=C2c1ccccc1 (racemic)

pEC50 [15]: inactive | pEC50 (Steroidogenic factor 1 [12]): inactive
Structure (SMILES): CCCCCCC1=C(c2ccccc2)[C@]2(OC)CCC[C@@H]2C1 (racemic)

pEC50 [15]: inactive
Structure (SMILES): CCCCCCC1=C(c2ccccc2)[C@]2(OCCCCC)CCC[C@@H]2C1 (racemic)

pEC50 (Steroidogenic factor 1 [12]): inactive
Structure (SMILES): CCCCCCC1=C(c2ccccc2)[C@]2(OCc3ccccc3)CCC[C@@H]2C1 (racemic)

pEC50 [15]: inactive | pEC50 (Steroidogenic factor 1 [12]): inactive
Structure (SMILES): CCCCCCO[C@@]12CCC[C@@H]1CC(CCCCCC)=C2c1ccccc1 (racemic)

From ChEMBL document CHEMBL1765026, “Small molecule agonists of the orphan nuclear receptors steroidogenic factor-1 (SF-1, NR5A1) and liver receptor homologue-1 (LRH-1, NR5A2)” (J Med Chem, 2011)
